According to ChEMBL document CHEMBL3734708, “Synthesis, cytotoxicity and antiviral evaluation of new series of imidazo[4,5-g]quinoline and pyrido[2,3-g]quinoxalinone derivatives” (Eur J Med Chem, 2015):

Tests used:
[1] = system: Respiratory syncytial virus; assay: Antiviral activity against RSVA2 ATCC VR-1540 infected in african green monkey Vero-76 cells after 5 days by plaque reduction assay; type: functional, organism-based; conditions: human respiratory syncytial virus, A2 ATCC VR-1540, Vero 76, 120 h
[2] = Cytotoxicity against human MT4 cells assessed as reduction in cell proliferation after 96 hrs by MTT assay; type: cell-based
Summary of the method: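 MT-4 cells in exponential growth seeded at 1 × 10^5 cells/mL in RPMI-1640 with 10% FBS and penicillin/streptomycin. Cultured with serial compound dilutions at 37 °C, 5% CO2. MTT viability after 96 h. CC50 by linear regression against untreated controls. Mean of three independent determinations.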

[3] = system: Human poliovirus 1 strain Sabin; assay: Antiviral activity against Human poliovirus 1 strain Sabin 1 virus infected in african green monkey Vero-76 cells after 2 days by plaque reduction assay; type: functional, organism-based; conditions: Enterovirus C, 1, Vero 76, 48 h
[4] = system: Mammalian orthoreovirus 1; assay: Antiviral activity against Reovirus 1 ATCC VR- 214 infected in BHK21 cells assessed as protection against virus-induced cytopathic effect after 3 or 4 days by MTT assay; type: functional, cell-based; conditions: Mammalian orthoreovirus 1, ATCC VR- 214, BHK-21
Summary of the method: (§1)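 BHK-21 (YFV, Reo-1) or MDBK (BVDV) cells seeded at 5 × 10^4 or 3 × 10^4 cells/well and grown overnight to confluence. Monolayers infected at m.o.i. 0.01 in maintenance medium (MEM-Earle, 0.5% inactivated FBS). Serial compound dilutions added 2 h after infection; 37 °C for 3-4 days. Viability read by MTT. EC50 by linear regression versus untreated controls; mean of three determinations.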

[5] = system: Human immunodeficiency virus 1; assay: Antiviral activity against HIV-1 3B infected in human MT4 cells assessed as protection against virus-induced cytopathic effect after 4 days by MTT assay; type: functional, organism-based; conditions: Human immunodeficiency virus 1, 3B, MT4, 96 h
Summary of the method: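 MT-4 cells (1 × 10^4/well in RPMI) with or without serial compound dilutions, infected with HIV-1 at 100 CCID50 (m.o.i. 0.01). After 4 days at 37 °C, protection from cytopathogenicity read by MTT. EC50 by linear regression versus untreated controls; mean of three independent determinations.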

Vaccinia virus = assay: Antiviral activity against VV Elstree ATCC VR-1549 infected in african green monkey Vero-76 cells after 3 days by plaque reduction assay; type: functional, organism-based; conditions: Orthopoxvirus vaccinia, Elstree ATCC VR-1549, Vero 76, 72 h
Coxsackievirus B5 = assay: Antiviral activity against CVB-5 virus Faulkner ATCC VR-185 infected in african green monkey Vero-76 cells after 3 days by plaque reduction assay; type: functional, organism-based; conditions: Enterovirus B, Faulkner ATCC VR-185, Vero 76, 72 h
[6] = system: Vesicular stomatitis virus; assay: Antiviral activity against VSV Indiana ATCC VR-158 infected in african green monkey Vero-76 cells after 2 days by plaque reduction assay; type: functional, organism-based; conditions: Indiana ATCC VR-158, Vero 76, 48 h
Yellow fever virus = assay: Antiviral activity against YFV 17-D vaccine (Stamaril Pasteur J07B01) infected in BHK21 cells assessed as protection against virus-induced cytopathic effect after 3 or 4 days by MTT assay; type: functional, organism-based; conditions: BHK-21; summary of the method: as §1
[7] = system: Bovine viral diarrhea virus 1; assay: Antiviral activity against BVDV NADL ATCC VR-534 infected in MDBK cells assessed as protection against virus-induced cytopathic effect after 3 or 4 days by MTT assay; type: functional, organism-based; conditions: Bovine viral diarrhea virus isolates and strains, NADL ATCC VR-534, MDBK; summary of the method: as §1
[8] = Cytotoxicity against MDBK cells assessed as reduction in cell viability after 72 hrs by MTT assay; type: cell-based, Bos taurus; conditions: cattle
Summary of the method: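 MDBK cells seeded at 6 × 10^5 cells/mL in MEM-E with L-glutamine, 1 mM sodium pyruvate, kanamycin and 10% horse serum. Mock-infected cultures held with serial compound dilutions at 37 °C, 5% CO2. MTT viability read after 72 h. 50% cytotoxic concentration from linear regression as % of untreated controls. Three independent determinations.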

[9] = Cytotoxicity against african green monkey Vero 76 cells assessed as reduction in cell viability after 48 to 96 hrs by MTT assay; type: cell-based; conditions: chlorocebus sabaeus
Summary of the method: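 Vero-76 cells plated at 4 × 10^5 cells/mL in D-MEM with L-glutamine, kanamycin and 10% FBS. Incubated with serial dilutions of test compounds at 37 °C, 5% CO2 for 48-96 h. Viability by MTT. CC50 by linear regression relative to untreated cells. Mean of three independent runs.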

Human alphaherpesvirus 1 = assay: Antiviral activity against HSV-1 KOS ATCC VR- 1493 infected in african green monkey Vero-76 cells after 3 days by plaque reduction assay; type: functional, organism-based; conditions: Human alphaherpesvirus 1, KOS ATCC VR1493, Vero 76, 72 h
[10] = Cytotoxicity against BHK21 cells assessed as reduction in cell viability after 72 hrs by MTT assay; type: cell-based, Mesocricetus auratus, BHK-21; conditions: hamster
Summary of the method: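 BHK cells seeded at 1 × 10^6 cells/mL in MEM-E with L-glutamine, 1 mM sodium pyruvate, kanamycin and 10% FBS. Mock-infected cells exposed to serial dilutions of compound at 37 °C, 5% CO2, run in parallel with the antiviral assays. Viability by MTT at 72 h. CC50 by linear regression vs untreated controls. Mean of three independent determinations.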

Hepatitis C virus = assay: Antiviral activity against Hepatitis C virus genotype 1b replicon infected in human GS4.1 cells assessed as protection against virus-induced cytopathic effect after […] by ELISA; type: functional, organism-based, Hepacivirus hominis
Summary of the method: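 Huh-7 cells carrying the genotype 1b replicon (GS4.1) seeded at 7.5 × 10^3 cells/well in twofold serial compound dilutions (top 75 µM). Replicon-free Huh-7 served as negative control. 72 h at 37 °C. Fixed in acetone-methanol; NS4A ELISA with mouse monoclonal A-236, peroxidase anti-mouse IgG and phenylenediamine; absorbance at 492 nm. EC50 by four-parameter sigmoidal regression of % inhibition.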

[11] = Selectivity index, ratio of CC50 for human GS4.1 cells to EC50 for Hepatitis C virus genotype 1b replicon infected in human GS4.1 cells; type: toxicity, cell-based; conditions: read-out: Ratio CC50/EC50
Summary of the method: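 Replicon GS4.1 cells 7.5 × 10^3/well with twofold dilutions (top 75 µM), 72 h at 37 °C. Replication measured by NS4A ELISA (anti-NS4A A-236, peroxidase conjugate, phenylenediamine, A492), with EC50 by four-parameter sigmoidal fit. CC50 from CellTiter 96 AQueous One in the same cells. Index taken as CC50/EC50.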

[12] = Selectivity index, ratio of CC50 for MDBK cells to EC50 for BVDV infected in MDBK cells
[13] = Inhibition of BVDV RNA-dependent RNA polymerase pre-incubated for preincubated for 30 mins before GTP addition and measured after 120 mins by fluorescence based microplate reader assay; design: species or system Bovine viral diarrhea virus 1
Summary of the method: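 His-tagged BVDV NS5BΔ24 (C-terminal 24 residues deleted) from E. coli, Ni-NTA purified, 500 ng/reaction. Assay uses poly(rC) 10 µg/mL template, oligo(rG)12 0.1 µg/mL primer and 80 µM GTP. Buffer is 20 mM Tris pH 7.0, 5 mM MgCl2, 25 mM NaCl, 1 mM DTT, 5% DMSO. Threefold compound dilutions, 30 min RT preincubation, 120 min at 37 °C, EDTA stop. Product read by PicoGreen fluorescence (ex 480/em 520), as % residual activity.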

[14] = Cytotoxicity against human GS4.1 cells assessed as reduction in cell viability after 72 hrs by Cell Titer 96 aqueous one solution cell proliferation assay; type: cell-based
Summary of the method: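 GS4.1 cells (Huh-7 carrying an HCV genotype 1b replicon, grown with 0.5 mg/mL G418) seeded at 7.5 × 10^3 cells/well with twofold serial dilutions, top 75 µM. Incubated 72 h at 37 °C, 5% CO2. Viability by CellTiter 96 AQueous One. CC50 from % cytotoxicity vs concentration.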

SMILES | EC50 [1] [µM] | CC50 at 96 h [2] [µM] | EC50 [3] [µM] | EC50 [4] [µM] | EC50 [5] [µM] | EC50 (Vaccinia virus) [µM] | EC50 (Coxsackievirus B5) [µM] | EC50 [6] [µM] | EC50 (Yellow fever virus) [µM] | EC50 [7] [µM] | CC50 at 72 h [8] [µM] | CC50 [9] [µM] | EC50 (Human alphaherpesvirus 1) [µM] | CC50 at 72 h [10] [µM] | EC50 (Hepatitis C virus) [µM] | selectivity ratio [11] | Ratio CC50/EC50 [12] | IC50 [13] [µM] | CC50 at 72 h [14] [µM]
CC(C)c1nc2c(Cl)c3ncccc3cc2[nH]c1=O | > 100 | > 100 | > 100 | > 100 | > 100 | > 100 | > 100 | > 100 | > 100 | > 100 | > 100 | > 100 | > 100 | > 100 |  |  |  |  | 
O=c1[nH]c2cc3cccnc3c(Cl)c2nc1-c1ccccc1 | > 100 | 61 | > 100 | > 100 | > 61 | > 100 | > 100 | > 100 | > 100 | 5 | > 100 | > 100 | > 100 | > 100 | > 11 | 1 | >20 |  | 
O=c1[nH]c2cc3cccnc3c(Cl)c2nc1Cc1ccccc1 | > 88 |  | > 88 | > 100 | > 15 | > 88 | > 88 | > 88 | > 100 | 2.6 | > 100 | 88 | > 88 | > 100 | > 65 | 1 | >34 |  | 
COc1nc2cc3cccnc3c(Cl)c2nc1-c1cccs1 | > 100 | > 100 | > 100 | > 100 | > 100 | > 100 | > 100 | > 100 | > 100 | 1.3 | > 100 | > 100 | > 100 | > 100 |  |  |  | 0.64 | 
O=c1[nH]c2cc3cccnc3c(Cl)c2nc1-c1cccs1 | > 100 | > 100 | > 100 | > 100 | > 100 | > 100 | > 100 | > 100 | > 100 | 6 | > 100 | > 100 | > 100 | > 100 | 7.5 | 3 | >16 |  | 21
CCCn1c(-c2ccccc2)nc2cc3cccnc3cc21 | > 90 | 62 | > 90 | > 100 | > 62 | > 90 | 13 | > 90 | > 100 | > 100 | > 100 | 90 | > 90 | > 100 |  |  |  |  | 
